Reference: ChEMBL document CHEMBL4368880, “Synthesis and biological evaluation of 3-(1,3,4-oxadiazol-2-yl)-1,8-naphthyridin-4(1H)-ones as cisplatin sensitizers” (Medchemcomm, 2018)
Activity calls are given as the source filed them. No cut-off for these calls is given here.

Experiments:
HCT-116 [1] = test: Potentiation of cisplatin-induced morphological changes in human HCT116 cells assessed as chromatin condensation at 2.5 uM preincubated for 24 hrs followed by cisplatin addition and measured after 48 hrs by Hoechst 33258 staining based fluorescence microscopic analysis; assay type: functional, cell-based
How it was run: (§1)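 HCT116 given compound for 24 h, then cisplatin (2.5 μM) for 48 h. Fixed in 4% paraformaldehyde, stained with Hoechst 33258 at 5 μg mL–1, and nuclei examined and counted under a fluorescence microscope. Blue fluorescence quantified, with t-test over three independent experiments.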

HCT-116 [2] = test: Induction of morphological changes in human HCT116 cells assessed as cell shrinkage at 2.5 uM measured after 24 hrs by Hoechst 33258 staining based fluorescence microscopic analysis; assay type: functional
HepG2 [3] = test: Growth inhibition of human HepG2 cells at 5 uM after 24 hrs by MTT assay relative to control; assay type: functional; details: HepG2, 24 h, read-out: GI
How it was run: (§2)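 Monolayers seeded 24 h before treatment, then exposed to compound, with DMEM or RPMI 1640 plus 10% FBS as growth medium. MTT (5 mg mL–1 stock) incubated 2–4 h at 37 °C, formazan dissolved in DMSO, and absorbance read at 570 nm. Growth inhibition reported as % of control.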

HCT-116 [4] = test: Induction of apoptosis in human HCT116 cells assessed as viable cells at 2.5 uM after 24 hrs by Annexin V-FITC/propidium iodide staining based flow cytometry (reference value: 76.5%); assay type: functional; details: HCT-116, 24 h, read-out: Activity
A549 [5] = test: Growth inhibition of human A549 cells at 5 uM after 24 hrs by MTT assay relative to control; assay type: functional; details: A549, 24 h, read-out: GI; how it was run: as §2
HeLa [6] = test: Growth inhibition of human HeLa cells at 10 uM after 24 hrs by MTT assay relative to control; assay type: functional; details: read-out: GI; how it was run: as §2
[7] = molecular target: Serine/threonine-protein kinase ATR (Homo sapiens) (UniProt Q13535); test: Inhibition of ATR in human HCT116 cells assessed as reduction in cisplatin-induced CHK1 expression preincubated for 24 hrs followed by cisplatin addition and measured after 48 hrs by Western blot analysis; assay type: cell-based
Serine/threonine-protein kinase ATR (Homo sapiens), sequence (Q13535 whole entry, looked up): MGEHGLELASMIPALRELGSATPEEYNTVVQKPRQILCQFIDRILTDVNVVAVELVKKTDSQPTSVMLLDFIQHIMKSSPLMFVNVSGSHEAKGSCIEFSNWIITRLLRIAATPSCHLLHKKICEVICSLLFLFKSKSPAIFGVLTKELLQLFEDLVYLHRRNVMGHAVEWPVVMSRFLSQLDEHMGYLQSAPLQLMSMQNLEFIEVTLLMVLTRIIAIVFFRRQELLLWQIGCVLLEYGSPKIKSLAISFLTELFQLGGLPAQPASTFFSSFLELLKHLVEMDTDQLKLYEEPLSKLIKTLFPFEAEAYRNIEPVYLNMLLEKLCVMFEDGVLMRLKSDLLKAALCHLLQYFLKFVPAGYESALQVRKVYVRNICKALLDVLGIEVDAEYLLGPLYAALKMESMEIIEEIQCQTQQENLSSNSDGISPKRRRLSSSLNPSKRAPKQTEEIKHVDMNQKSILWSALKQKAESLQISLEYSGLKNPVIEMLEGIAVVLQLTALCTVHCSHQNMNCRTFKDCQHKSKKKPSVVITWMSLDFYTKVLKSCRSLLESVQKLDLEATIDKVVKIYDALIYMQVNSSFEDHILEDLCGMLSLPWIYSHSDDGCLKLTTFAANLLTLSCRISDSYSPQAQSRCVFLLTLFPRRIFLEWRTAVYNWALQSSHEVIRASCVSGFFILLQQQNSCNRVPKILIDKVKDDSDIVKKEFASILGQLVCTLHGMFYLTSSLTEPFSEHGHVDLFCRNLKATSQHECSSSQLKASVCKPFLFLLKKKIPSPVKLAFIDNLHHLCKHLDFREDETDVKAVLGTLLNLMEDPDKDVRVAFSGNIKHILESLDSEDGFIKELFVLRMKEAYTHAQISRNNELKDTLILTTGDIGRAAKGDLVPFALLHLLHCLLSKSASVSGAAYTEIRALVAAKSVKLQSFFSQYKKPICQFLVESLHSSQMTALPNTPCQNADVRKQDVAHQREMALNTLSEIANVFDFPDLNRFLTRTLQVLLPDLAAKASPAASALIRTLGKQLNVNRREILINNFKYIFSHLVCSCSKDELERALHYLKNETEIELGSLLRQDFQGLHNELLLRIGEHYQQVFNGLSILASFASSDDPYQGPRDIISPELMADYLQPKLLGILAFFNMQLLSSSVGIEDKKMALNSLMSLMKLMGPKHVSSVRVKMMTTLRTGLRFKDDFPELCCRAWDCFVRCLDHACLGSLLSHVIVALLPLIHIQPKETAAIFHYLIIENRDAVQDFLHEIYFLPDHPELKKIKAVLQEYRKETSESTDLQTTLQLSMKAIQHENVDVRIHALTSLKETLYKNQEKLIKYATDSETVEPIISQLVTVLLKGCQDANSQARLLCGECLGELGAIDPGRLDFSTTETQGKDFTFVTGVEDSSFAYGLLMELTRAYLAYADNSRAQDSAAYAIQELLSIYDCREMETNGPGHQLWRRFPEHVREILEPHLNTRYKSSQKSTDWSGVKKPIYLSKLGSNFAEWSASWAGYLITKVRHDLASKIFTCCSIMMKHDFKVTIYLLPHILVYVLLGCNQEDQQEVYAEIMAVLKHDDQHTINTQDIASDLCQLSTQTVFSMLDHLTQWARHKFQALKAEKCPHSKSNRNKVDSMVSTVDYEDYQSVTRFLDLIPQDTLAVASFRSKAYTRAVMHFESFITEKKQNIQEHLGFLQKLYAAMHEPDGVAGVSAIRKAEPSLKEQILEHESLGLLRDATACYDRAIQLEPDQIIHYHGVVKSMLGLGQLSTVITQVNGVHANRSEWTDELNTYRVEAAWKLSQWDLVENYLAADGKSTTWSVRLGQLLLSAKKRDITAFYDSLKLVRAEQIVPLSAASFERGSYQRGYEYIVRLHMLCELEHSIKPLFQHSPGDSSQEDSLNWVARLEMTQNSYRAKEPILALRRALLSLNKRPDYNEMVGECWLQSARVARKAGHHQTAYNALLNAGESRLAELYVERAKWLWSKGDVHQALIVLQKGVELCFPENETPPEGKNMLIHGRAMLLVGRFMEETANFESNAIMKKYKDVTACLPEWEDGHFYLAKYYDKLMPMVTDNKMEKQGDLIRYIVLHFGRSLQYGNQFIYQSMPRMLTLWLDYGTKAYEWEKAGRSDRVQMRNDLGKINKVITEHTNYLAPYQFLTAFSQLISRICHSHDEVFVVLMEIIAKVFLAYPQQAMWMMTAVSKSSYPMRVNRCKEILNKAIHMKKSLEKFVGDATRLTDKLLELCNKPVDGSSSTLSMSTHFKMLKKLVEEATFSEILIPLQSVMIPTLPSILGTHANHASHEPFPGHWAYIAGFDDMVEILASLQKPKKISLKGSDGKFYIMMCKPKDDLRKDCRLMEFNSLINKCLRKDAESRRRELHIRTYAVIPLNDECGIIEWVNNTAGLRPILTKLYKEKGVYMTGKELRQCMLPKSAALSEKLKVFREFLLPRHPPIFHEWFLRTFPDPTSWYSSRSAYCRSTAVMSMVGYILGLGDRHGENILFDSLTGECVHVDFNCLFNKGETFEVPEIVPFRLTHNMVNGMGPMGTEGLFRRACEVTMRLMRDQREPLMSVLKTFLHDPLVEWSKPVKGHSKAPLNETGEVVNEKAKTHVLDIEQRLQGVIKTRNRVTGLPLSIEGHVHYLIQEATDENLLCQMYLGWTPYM
How it was run: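 HCT116 exposed to compound for 24 h before 48 h with cisplatin at 2.5 μM. Lysis in RIPA buffer with protease and phosphatase inhibitors, protein measured by BCA, equal loads run on 12% SDS-PAGE and moved to PVDF. Blocked in 5% milk, anti-CHK1 mouse mAb overnight at 4 °C, HRP secondary and ECL detection, GAPDH as loading control.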

HCT-116 [8] = test: Potentiation of cisplatin-induced antiproliferative activity against human HCT116 cells assessed as cell growth inhibition at 2.5 uM preincubated for 24 hrs followed by 2.5 uM cisplatin addition and measured after 48 hrs by MTT assay (reference value: 26.98 +/-2.84%); assay type: functional; details: read-out: GI
L02 [9] = test: Cytotoxicity against human LO2 cells assessed as reduction in cell growth at 2.5 uM preincubated for 24 hrs followed by cisplatin addition and measured after 48 hrs by MTT assay; assay type: cell-based; details: l02, 48 h
HepG2 [10] = test: Growth inhibition of human HepG2 cells at 10 uM after 24 hrs by MTT assay relative to control; assay type: functional; details: HepG2, 24 h, read-out: GI; how it was run: as §2
HeLa [11] = test: Growth inhibition of human HeLa cells at 5 uM after 24 hrs by MTT assay relative to control; assay type: functional; details: read-out: GI; how it was run: as §2
HCT-116 [12] = test: Growth inhibition of human HCT116 cells at 10 uM after 24 hrs by MTT assay relative to control; assay type: functional; details: HCT-116, 24 h, read-out: GI; how it was run: as §2
HCT-116 [13] = test: Induction of apoptosis in human HCT116 cells assessed as late apoptotic cells at 2.5 uM after 24 hrs by Annexin V-FITC/propidium iodide staining based flow cytometry (reference value: 7.36%); assay type: functional
MCF7 [14] = test: Growth inhibition of human MCF7 cells at 5 uM after 24 hrs by MTT assay relative to control; assay type: functional; details: MCF7, 24 h, read-out: GI; how it was run: as §2
HCT-116 [15] = test: Induction of apoptosis in human HCT116 cells assessed as early apoptotic cells at 2.5 uM after 24 hrs by Annexin V-FITC/propidium iodide staining based flow cytometry (reference value: 5.75%); assay type: functional
HCT-116 [16] = test: Induction of morphological changes in human HCT116 cells assessed as reduction in number of adherent cells at 2.5 uM measured after 24 hrs by Hoechst 33258 staining based fluorescence microscopic analysis; assay type: functional, cell-based
KB [17] = test: Growth inhibition of human KB cells at 5 uM after 24 hrs by MTT assay relative to control; assay type: functional; details: read-out: GI; how it was run: as §2
A549 [18] = test: Growth inhibition of human A549 cells at 10 uM after 24 hrs by MTT assay relative to control; assay type: functional; details: A549, 24 h, read-out: GI; how it was run: as §2
KB [19] = test: Growth inhibition of human KB cells at 10 uM after 24 hrs by MTT assay relative to control; assay type: functional; details: read-out: GI; how it was run: as §2
L02 [20] = test: Cytotoxicity against human LO2 cells assessed as reduction in cell growth at 5 to 10 uM after 24 hrs by MTT assay; assay type: cell-based; details: l02, 24 h
HCT-116 [21] = test: Potentiation of cisplatin-induced apoptosis in human HCT116 cells assessed as viable cells at 2.5 uM preincubated for 24 hrs followed by cisplatin addition and measured after 48 hrs by Annexin V-FITC/propidium iodide staining based flow cytometry (reference value: 73.2%); assay type: functional; details: read-out: Activity
How it was run: (§3)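 HCT116 pretreated with compound for 24 h, then cisplatin at 2.5 μM added for 48 h. Cells harvested, washed in cold PBS, pelleted, stained with annexin V-FITC and propidium iodide, and counted by flow cytometry. Three independent experiments.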

HCT-116 [22] = test: Induction of apoptosis in human HCT116 cells assessed as necrotic cells at 2.5 uM after 24 hrs by Annexin V-FITC/propidium iodide staining based flow cytometry (reference value: […]); assay type: functional
MCF7 [23] = test: Growth inhibition of human MCF7 cells at 10 uM after 24 hrs by MTT assay relative to control; assay type: functional; details: MCF7, 24 h, read-out: GI; how it was run: as §2
HCT-116 [24] = test: Potentiation of cisplatin-induced apoptosis in human HCT116 cells assessed as late apoptotic cells at 2.5 uM preincubated for 24 hrs followed by cisplatin addition and measured after 48 hrs by Annexin V-FITC/propidium iodide staining based flow cytometry (reference value: 11.5%); assay type: functional; how it was run: as §3
HCT-116 [25] = test: Growth inhibition of human HCT116 cells at 2.5 uM after 24 hrs by MTT assay relative to control; assay type: functional; details: HCT-116, 24 h, read-out: GI; how it was run: as §2
HCT-116 [26] = test: Growth inhibition of human HCT116 cells at 5 uM after 24 hrs by MTT assay relative to control; assay type: functional; details: HCT-116, 24 h, read-out: GI; how it was run: as §2
HCT-116 [27] = test: Potentiation of cisplatin-induced morphological changes in human HCT116 cells assessed as cell shrinkage at 2.5 uM preincubated for 24 hrs followed by cisplatin addition and measured after 48 hrs by Hoechst 33258 staining based fluorescence microscopic analysis; assay type: functional; how it was run: as §1
HCT-116 [28] = test: Potentiation of cisplatin-induced morphological changes in human HCT116 cells assessed as reduction in number of adherent cells at 2.5 uM preincubated for 24 hrs followed by cisplatin addition and measured after 48 hrs by Hoechst 33258 staining based fluorescence microscopic analysis; assay type: functional, cell-based; how it was run: as §1
HCT-116 [29] = test: Induction of morphological changes in human HCT116 cells assessed as chromatin condensation at 2.5 uM measured after 24 hrs by Hoechst 33258 staining based fluorescence microscopic analysis; assay type: functional, cell-based
HCT-116 [30] = test: Potentiation of cisplatin-induced apoptosis in human HCT116 cells assessed as early apoptotic cells at 2.5 uM preincubated for 24 hrs followed by cisplatin addition and measured after 48 hrs by Annexin V-FITC/propidium iodide staining based flow cytometry (reference value: 4.07%); assay type: functional; how it was run: as §3
HCT-116 [31] = test: Potentiation of cisplatin-induced apoptosis in human HCT116 cells assessed as necrotic cells at 2.5 uM preincubated for 24 hrs followed by cisplatin addition and measured after 48 hrs by Annexin V-FITC/propidium iodide staining based flow cytometry (reference value: 11.3%); assay type: functional; how it was run: as §3

Compound: Cc1ccc(-c2nnc(-c3c[nH]c4ncc(-c5ccc(S(C)(=O)=O)cc5)cc4c3=O)o2)cc1
- Activity (HCT-116 [1]): Active
- Activity (HCT-116 [2]): Active
- inhibition of growth at 5 µM (HepG2 [3]): 6.9%
- viability at 2.5 µM (HCT-116 [4]): 72.4%
- inhibition of growth at 5 µM (A549 [5]): 6.69%
- inhibition of growth at 10 µM (HeLa [6]): 18.5%
- inhibition [7]: Dose-dependent effect
- inhibition of growth at 2.5 µM (HCT-116 [8]): 54.8%
- Activity (L02 [9]): Non-Toxic
- inhibition of growth at 10 µM (HepG2 [10]): 8.94%
- inhibition of growth at 5 µM (HeLa [11]): 10.4%
- inhibition of growth at 10 µM (HCT-116 [12]): 24.4%
- Activity (HCT-116 [13]): 6.26%
- inhibition of growth at 5 µM (MCF7 [14]): 6.26%
- Activity (HCT-116 [15]): 10.6%
- Activity (HCT-116 [16]): Active
- inhibition of growth at 5 µM (KB [17]): 0.43%
- inhibition of growth at 10 µM (A549 [18]): 11.2%
- inhibition of growth at 10 µM (KB [19]): 3.19%
- Activity (L02 [20]): Non-Toxic
- viability at 2.5 µM (HCT-116 [21]): 31.2%
- Activity (HCT-116 [22]): 10.8%
- inhibition of growth at 10 µM (MCF7 [23]): 10.6%
- Activity (HCT-116 [24]): 17.7%
- inhibition of growth at 2.5 µM (HCT-116 [25]): 7.47%
- inhibition of growth at 5 µM (HCT-116 [26]): 20.4%
- Activity (HCT-116 [27]): Active
- Activity (HCT-116 [28]): Active
- Activity (HCT-116 [29]): Active
- Activity (HCT-116 [30]): 20%
- Activity (HCT-116 [31]): 31.2%

Compound: Cc1cccc(-c2nnc(-c3c[nH]c4ncc(-c5ccc(S(C)(=O)=O)cc5)cc4c3=O)o2)c1
- Activity (HCT-116 [1]): Active
- Activity (HCT-116 [2]): Active
- inhibition of growth at 5 µM (HepG2 [3]): 13.2%
- viability at 2.5 µM (HCT-116 [4]): 70.4%
- inhibition of growth at 5 µM (A549 [5]): 7.92%
- inhibition of growth at 10 µM (HeLa [6]): 2.57%
- inhibition [7]: Dose-dependent effect
- inhibition of growth at 2.5 µM (HCT-116 [8]): 50.8%
- Activity (L02 [9]): Non-Toxic
- inhibition of growth at 10 µM (HepG2 [10]): 13.3%
- inhibition of growth at 5 µM (HeLa [11]): 1.49%
- inhibition of growth at 10 µM (HCT-116 [12]): 25.2%
- Activity (HCT-116 [13]): 6.89%
- inhibition of growth at 5 µM (MCF7 [14]): 1.86%
- Activity (HCT-116 [15]): 4.61%
- Activity (HCT-116 [16]): Active
- inhibition of growth at 5 µM (KB [17]): 3.7%
- inhibition of growth at 10 µM (A549 [18]): 8.95%
- inhibition of growth at 10 µM (KB [19]): 7.5%
- Activity (L02 [20]): Non-Toxic
- viability at 2.5 µM (HCT-116 [21]): 52.4%
- Activity (HCT-116 [22]): 18.1%
- inhibition of growth at 10 µM (MCF7 [23]): 7.76%
- Activity (HCT-116 [24]): 17.2%
- inhibition of growth at 2.5 µM (HCT-116 [25]): 8.13%
- inhibition of growth at 5 µM (HCT-116 [26]): 20.4%
- Activity (HCT-116 [27]): Active
- Activity (HCT-116 [28]): Active
- Activity (HCT-116 [29]): Active
- Activity (HCT-116 [30]): 6.98%
- Activity (HCT-116 [31]): 23.4%
